IMP-1 inhibitor = inhibitors of Pseudomonas aeruginosa IMP-1 metallo-beta-lactamase; purified IMP-1, nitrocefin hydrolysis, epi-absorbance fluorescence; inhibition, % at 5.6 µM; 290,000 tested, 0.45% active; AID 1556;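 active = inhibition above the mean plus 3 SD of all compounds in the same screening run, cut at about 4.5% in these data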;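 also: 0% = IMP-1 with DMSO and 100% = DMSO wells lacking enzyme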
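assay system = purified recombinant IMP-1 metallo-beta-lactamase enzyme | schedule = 15 min preincubation plus 25 min reaction at 25 °C | signal = Epi-absorbance fluorescence, 480 nm excitation, 530 nm emission | read-out basis = percent inhibition from optical density relative to buffer-blank wells | controls = IMP-1 with DMSO as 0%, enzyme-free DMSO as 100%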
NALP3 yeast inh = blocks the NALP3 inflammasome reconstituted in yeast; Yeast reconstituted NLRP3/ASC/caspase-1, beta-gal luminescence, 24 h; inhibition, % at 10 µM; 330,000 tested, 0.39% active; AID 2825;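 active = inhibition of 50% or more; inactive = inhibition below 50%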;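 also: plate controls were induced DMSO wells for no effect and uninduced yeast grown without galactose for full effect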
PolyA inhibitor = inhibitors of polyadenylation in S. cerevisiae; S. cerevisiae SKY197-pL101 polyadenylation reporter, beta-gal luminescence; efflux-impaired pdr1/pdr3 knockout yeast; score 100 = 6 SD above DMSO; activity score, % at 12 µM; 300,000 tested, 0.02% active; AID 1875;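 active = lowest replicate activity score at least 50, where 100 means six control SD above control mean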;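 also: yeast exposed to compound for 9 h at 30 °C; higher score means more reporter readthrough which indicates perturbed polyadenylation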
NALP1 yeast inh = blocks the NALP1 inflammasome reconstituted in yeast | S. cerevisiae NALP1/ASC/caspase-1 growth, X-gal OD620, 72 h | inhibition, % at 10 µM | 280,000 tested, 0.61% active | AID 2071; in the data active = inhibition mostly above about 24%, no sharp cut-off; inactive = mostly below about 32%
VIM-2 inh = inhibitors of Pseudomonas aeruginosa VIM-2 metallo-beta-lactamase; purified VIM-2, nitrocefin hydrolysis, epi-absorbance fluorescence; inhibition, % at 5.6 µM; AID 1527; 290,000 tested, 0.89% active;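 active = inhibition above the mean of all tested compounds plus 3 SD, cutoff set per screening run, cut at about 7.5% in these data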;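 also: red hydrolysis product quenches plate fluorescence so inhibitors raise well fluorescence; 0% = enzyme with DMSO and 100% = DMSO without enzyme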
SUMO Mot1 rescue = blocks SUMOylation pathway, rescuing yeast Mot1-301 growth; S. cerevisiae Mot1-301 growth rescue, ATP luminescence, 38.5C; percent above DMSO median, 100 means doubled; growth rescue, % at 18.8 µM; 320,000 tested, 1% active; AID 2716;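 active = every valid replicate shows activation above 250% relative to neutral control wells; inactive = the rest, any valid replicate at or below 250%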;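 also: OY570 slx delta 5 strain wells were the positive control but not used for scaling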
Starred values were filed as active, the others as inactive; ? = inconclusive; . = no result given; + = active, no number. This is a sample that favours compounds with a hit; in the whole collection about 2.9% have one here.

SMILES | IMP-1 inhibitor | NALP3 yeast inh | PolyA inhibitor | NALP1 yeast inh | VIM-2 inh | SUMO Mot1 rescue
CCn1c(C(=O)O)c(CC(=O)Nc2cccc(C(F)(F)F)c2)c2ccccc21 | -2.9 | 15.8 | -18.0 | 0.3 | -1.4 | -18.3
COc1ccccc1NC(=O)Cn1nnc(C(=O)NCc2ccc3c(c2)OCO3)c1N | -1.5 | 8.7 | -18.4 | 13.3 | -2.2 | 13.7
O=C(Cc1ccc(S(=O)(=O)N2CCOCC2)s1)Nc1cc(Cl)ccc1Cl | . | -2.4 | . | . | . | 10.2
CN1CCN(C2=Nc3c(Cl)cc(Cl)c4cccc2c34)CC1 | -0.5 | 29.4 | -17.1 | 5.4 | 7.7* | 28.9
O=C(CCCn1c(=S)[nH]c2cc3c(cc2c1=O)OCO3)N1CCN(c2ccc(Cl)cc2)CC1 | -3.0 | 9.6 | 4.4 | -3.6 | -2.1 | -6.9
COc1ccc(S(=O)(=O)NCC2CCCO2)c(Cl)c1Cl (stereo not drawn) | 9.2* | 16.8 | -14.9 | 15.9 | -1.1 | -8.4
O=C(CSc1ccccc1Cl)NC1CCCc2ccccc21 (stereo not drawn) | 0.3 | 6.0 | -3.7 | 17.9 | -2.5 | 3.0
COc1ccc(Cc2noc(CN(C)CCN3CCc4ccccc4C3)n2)cc1OC | -0.8 | -8.1 | ? | 28.9* | -1.6 | -16.1
CCOC(=O)NC(c1cccc(Cl)c1)C1CCCCCC1=O (stereo not drawn) | -2.3 | -0.1 | -14.9 | 43.3* | -1.5 | -17.1
O=C(Cn1nnc(-c2ccccc2F)n1)Nc1ccc(S(=O)(=O)NC2CCCC2)cc1 | 5.0* | 3.7 | -4.5 | -23.0 | 1.0 | 2.4
CC(Oc1cc2oc(=O)c3c(c2cc1Cl)CCC3)C(=O)NCc1ccccn1 (stereo not drawn) | -3.4 | 6.1 | -6.8 | 2.8 | 11.5* | -11.6
O=C(O)c1cc(O)c2c(c1)C(=O)c1cccc(O)c1C2=O | 4.6* | 12.3 | -0.1 | 48.5 | 6.6 | -15.2
Cc1ccc(C(=O)CSC2=C(C#N)C(c3ccco3)C3=C(CC(C)(C)CC3=O)N2)cc1 (stereo not drawn) | 5.5* | 17.1 | 3.6 | 10.9 | 1.9 | 6.0
CCc1ccc(OCC(=O)OC(C)C(=O)Nc2ccc(Cl)cn2)cc1 (stereo not drawn) | . | -5.0 | . | . | . | 11.3
CCOC(=O)c1c(-c2ccc(F)cc2)csc1NC(=O)c1c(-c2ccccc2)noc1C | 0.4 | 13.9 | -10.4 | 28.8 | -2.2 | 719.4*
CCc1nn(CC(=O)NCCN2CCN(C)CC2)c(=O)c2cc3c(OC)cccc3n12 | -2.0 | -8.4 | 4.9 | 7.1 | 11.6* | -4.2
CCN1CCN(c2ncnc3c2cnn3-c2ccccc2)CC1 | -3.4 | 9.8 | 0.9 | -6.2 | 0.0 | -2.9
COc1ccc2cc(C)c3nnc(SCc4cccnc4)n3c2c1 | -1.8 | 19.6 | -8.2 | 10.5 | 8.9* | -13.3
Cc1cc(C)cc(Nc2cc(C)nc3nc(C)nn23)c1 | -2.5 | 6.5 | 20.5 | 19.3 | 22.1* | 1.0
CCn1c(=O)c2cc(C(=O)N(C)CC(OC)OC)sc2c2ccccc21 | -2.9 | 6.4 | -12.7 | 4.0 | 7.0 | 5.4
CCCN1Cc2cccc(C(=O)Nc3ccc(CN4CCCC4)cc3)c2C1=O | -2.2 | 12.8 | 7.2 | 9.3 | 11.6* | 6.0
O=C(CSc1ccc2nnc(-c3cccnc3)n2n1)Nc1ccccc1C(F)(F)F | 0.0 | 9.8 | 1.4 | 11.6 | -0.9 | 297.9*
CC1=C(C(=O)OC(C)(C)C)C(c2cccc3ccccc23)NC(=O)N1 (stereo not drawn) | 0.5 | -0.7 | 2.8 | 35.7 | -0.5 | -3.3
CSc1ccccc1C(=O)C1CCCN(C(=O)c2cncs2)C1 (stereo not drawn) | -1.9 | -3.0 | 16.8 | 21.3 | 6.7 | -5.2
O=C(O)c1cccc(CSc2n[nH]c(-c3ccc(Cl)cc3Cl)n2)c1 | -4.6 | 10.2 | 6.3 | 53.1* | -1.7 | -6.5
SMILES | IMP-1 inhibitor | NALP3 yeast inh | PolyA inhibitor | NALP1 yeast inh | VIM-2 inh | SUMO Mot1 rescue
O=C(CCn1c(=O)oc2ccccc21)NC1=NCCS1 | -3.4 | -0.4 | -10.0 | 9.5 | 0.0 | 342.0*
COc1cc(OC)c(C2=NOC(C(=O)N3CCCc4ccccc43)C2)cc1Cl (stereo not drawn) | -0.5 | 7.2 | 0.7 | 37.2* | -2.1 | 143.7
CC(OC(=O)CCCC(=O)Nc1ccccc1)C(=O)c1ccccc1 (stereo not drawn) | -2.8 | 25.3 | 2.7 | 12.7 | -0.2 | -3.1
COc1ccccc1C(=O)NCC(=O)NC(C)CCc1ccccc1 (stereo not drawn) | -2.7 | 1.1 | -2.6 | 4.1 | -3.1 | 339.6*
CC(OC(=O)c1ccc([N+](=O)[O-])o1)C(=O)Nc1nc(-c2ccc(F)c(F)c2)cs1 (stereo not drawn) | . | 8.6 | . | . | . | .
CCOC(=O)/C(C#N)=C/c1cc2cc(C)c(C)cc2nc1Cl | -3.0 | 15.6 | -6.4 | . | 0.0 | -27.6
Cc1cc(=O)n2c(-c3ccccc3C)n[nH]c2n1 | -1.2 | -1.2 | 2.2 | 8.1 | -0.2 | -6.7
O=C(Nc1cc(C(F)(F)F)ccc1N1CCOCC1)C1Cc2ccccc2CN1C(=O)c1ccco1 (stereo not drawn) | 5.6* | 1.5 | 10.9 | 2.0 | 0.1 | 24.6
CC1(C)OC(=O)C(=Cc2ccc(-c3ccc(S(N)(=O)=O)cc3)o2)C(=O)O1 | 34.3* | 2.2 | 16.8 | 11.0 | 1.1 | 15.9
O=C(Nc1ccc(N2CCOCC2)cc1)c1ccc(Cl)c(S(=O)(=O)N2CCCC2)c1 | . | 16.2 | . | . | . | -2.5
O=C(Cn1c(=O)c2cccn2c2ccccc21)NCCc1ccccc1 | -2.3 | -5.8 | 8.9 | 11.2 | -1.8 | 18.2
O=C(CNc1n[nH]c(=O)[nH]c1=O)N/N=C/C=C/c1ccccc1 | -3.2 | 13.7 | 17.5 | -8.0 | -4.2 | -13.0
O=C(COc1ccc2c3c(c(=O)oc2c1)CCCC3)NCc1ccccn1 | -1.9 | 10.5 | -6.3 | -4.3 | 7.8* | 10.9
COC(=O)CSc1nnc(-c2ccncc2)n1N | -1.1 | -8.8 | 7.4 | 17.9 | -1.8 | -4.1
O=C(/C=C/c1ccccc1Cl)c1cccnc1 | -3.4 | -13.9 | -1.1 | 4.6 | 0.1 | 274.7*
O=S(=O)(c1ccc(Cl)s1)N1CCN(Cc2ccccc2)CC1 | -1.7 | 31.7 | 4.8 | 4.1 | -0.4 | -21.2
NC(=O)c1c[nH]c2ccccc12 | -1.2 | -10.4 | 5.7 | 11.3 | 0.7 | -7.3
COc1ccc(-c2cc(C(F)(F)F)n3nc(C(=O)NCc4ccco4)cc3n2)cc1OC | -0.6 | 20.0 | 6.5 | -6.5 | 8.7* | -12.8
Cc1cc(C)n(-c2ccc(C(=O)OCC(=O)Nc3ccccc3F)cc2)n1 | . | 22.7 | . | . | . | 5.7
Cc1cccc(NC(=O)C23CCC(C)(C(=O)O2)C3(C)C)c1 (stereo not drawn) | -0.4 | -3.6 | -12.1 | -4.2 | 1.2 | 234.8
C=CCn1c(SCC(=O)N2CCN(C(=O)c3ccco3)CC2)nc2sc(CC)cc2c1=O | -0.9 | 15.4 | -13.0 | 17.0 | 12.1* | -15.4
CC1CCN(CC(=O)NC(=O)NCc2ccccc2)CC1 | -3.2 | 11.7 | 4.8 | 17.7 | -3.4 | 331.5*
CCC(O)CC(C(=O)NNc1ccccc1)C(=O)NNc1ccccc1 (stereo not drawn) | -1.0 | 21.4 | -32.3 | 12.3 | -1.2 | 268.5*
